Test results as given in ChEMBL document CHEMBL1129245, “N-heteroaryl-2-phenyl-3-(benzyloxy)piperidines: a novel class of potent orally active human NK1 antagonists” (J Med Chem, 1996).

Key:
Substance-P receptor = Substance-P receptor (Homo sapiens, UniProt P25103); test: Displacement of [125 I]-Tyr8 SP from the cloned human Tachykinin receptor 1 expressed in CHO cells; type: cell-based
Rattus norvegicus [1] = test: Plasma concentration after 3 mg/kg peroral dosing in rat at 0.083 h; type: ADME, organism-based; set-up: dose 3 mg/kg, route oral; conditions: in vivo, po
Rattus norvegicus [2] = test: Plasma concentration after 3 mg/kg peroral dosing in rat at 6 hr; type: ADME, organism-based; set-up: dose 3 mg/kg, route oral; conditions: in vivo, po
Rattus norvegicus [3] = test: Plasma concentration of 3 mg/kg iv after 2 hr in rats; type: ADME, organism-based; set-up: dose 3 mg/kg, route intravenous; conditions: in vivo
Summary of the method: (§1)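 Rats given compound intravenously and orally in solution. Three rats per time point sampled for plasma drug levels. Pharmacokinetic parameters calculated from the plasma concentration–time data using standard equations. Data reported as mean ± SEM.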

Rattus norvegicus [4] = test: Plasma concentration of 3 mg/kg iv after 4 hr in rats; type: ADME, organism-based; set-up: dose 3 mg/kg, route intravenous; conditions: in vivo; summary of the method: as §1
Rattus norvegicus [5] = test: Plasma concentration after 3 mg/kg peroral dosing in rat at 4 hr; type: ADME, organism-based; set-up: dose 3 mg/kg, route oral; conditions: in vivo, po
Rattus norvegicus [6] = test: Plasma concentration of 3 mg/kg iv after 0.5 hr in rats; type: ADME, organism-based; set-up: dose 3 mg/kg, route intravenous; conditions: in vivo; summary of the method: as §1
Rattus norvegicus [7] = test: Plasma concentration after 3 mg/kg peroral dosing in rat at 0.5 hr; type: ADME, organism-based; set-up: dose 3 mg/kg, route oral; conditions: in vivo, po
Rattus norvegicus [8] = test: Plasma concentration of 3 mg/kg iv after 0.25 hr in rats; type: ADME, organism-based; set-up: dose 3 mg/kg, route intravenous; conditions: in vivo; summary of the method: as §1
[9] = Plasma clearance after intravenous administration iv dosing of 3 mg/kg in rat; type: ADME, organism-based; set-up: dose 3 mg/kg, route intravenous
Rattus norvegicus [10] = test: Plasma concentration after 3 mg/kg peroral dosing in rat at 1 hr; type: ADME, organism-based; set-up: dose 3 mg/kg, route oral; conditions: in vivo, po
[11] = Plasma volume of distribution of the 3 mg/kg in rat; type: ADME, organism-based; set-up: dose 3 mg/kg; summary of the method: as §1
Rattus norvegicus [12] = test: Plasma concentration after 3 mg/kg peroral dosing in rat at 2 hr; type: ADME, organism-based; set-up: dose 3 mg/kg, route oral; conditions: in vivo, po
[13] = Bioavailability in rat; type: ADME, organism-based; conditions: in vivo
Rattus norvegicus [14] = test: Plasma concentration after 3 mg/kg peroral dosing in rat at 0.25 hr; type: ADME, organism-based; set-up: dose 3 mg/kg, route oral; conditions: in vivo, po
Rattus norvegicus [15] = test: Plasma concentration of 3 mg/kg iv after 6 hr in rats; type: ADME, organism-based; set-up: dose 3 mg/kg, route intravenous; conditions: in vivo; summary of the method: as §1
Rattus norvegicus [16] = test: Plasma concentration after 3 mg/kg peroral dosing in rat at 8 hr; type: ADME, organism-based; set-up: dose 3 mg/kg, route oral; conditions: in vivo, po
Rattus norvegicus [17] = test: Plasma concentration of 3 mg/kg iv after 1 hr in rats; type: ADME, organism-based; set-up: dose 3 mg/kg, route intravenous; conditions: in vivo; summary of the method: as §1
Oryctolagus cuniculus = species on record: Oryctolagus cuniculus; test: Displacement of [3H]diltiazem from rabbit skeletal muscle calcium channel; type: tissue-based; conditions: Muscle tissue

Substance-P receptor, sequence (P25103 whole entry): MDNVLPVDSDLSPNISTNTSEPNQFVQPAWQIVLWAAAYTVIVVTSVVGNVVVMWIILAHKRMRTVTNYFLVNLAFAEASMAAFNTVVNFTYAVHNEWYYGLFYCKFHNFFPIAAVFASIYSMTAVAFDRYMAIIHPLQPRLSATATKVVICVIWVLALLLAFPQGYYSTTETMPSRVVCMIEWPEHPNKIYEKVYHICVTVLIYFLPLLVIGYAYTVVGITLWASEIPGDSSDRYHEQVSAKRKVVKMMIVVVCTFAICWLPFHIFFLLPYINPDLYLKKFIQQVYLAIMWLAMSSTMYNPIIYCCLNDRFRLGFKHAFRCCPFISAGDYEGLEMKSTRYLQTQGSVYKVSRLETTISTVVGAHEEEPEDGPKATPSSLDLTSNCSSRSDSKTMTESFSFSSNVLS

## FC(F)(F)c1cc(CO[C@H]2CCCN(Cc3cnc[nH]3)[C@H]2c2ccccc2)cc(C(F)(F)F)c1
Substance-P receptor
  IC50: 0.9 nM

## FC(F)(F)c1cc(CO[C@H]2CCCN(Cc3nnc[nH]3)[C@H]2c2ccccc2)cc(C(F)(F)F)c1
Rattus norvegicus [1]
  Concentration: 40.1 ng/mL
Rattus norvegicus [2]
  Concentration: < 10 ng/mL
Rattus norvegicus [3]
  Concentration: 71.3 ng/mL
Rattus norvegicus [4]
  Concentration: 13.2 ng/mL
Rattus norvegicus [5]
  Concentration: 11.2 ng/mL
Rattus norvegicus [6]
  Concentration: 581 ng/mL
Rattus norvegicus [7]
  Concentration: 35.1 ng/mL
Rattus norvegicus [8]
  Concentration: 826 ng/mL
[9]
  clearance: 44 mL/min/kg
Rattus norvegicus [10]
  Concentration: 33.7 ng/mL
[11]
  Vd: 2.6 L/kg
Rattus norvegicus [12]
  Concentration: 36.9 ng/mL
[13]
  bioavailability: 18%
Rattus norvegicus [14]
  Concentration: 116 ng/mL
Rattus norvegicus [15]
  Concentration: < 10 ng/mL
Rattus norvegicus [16]
  Concentration: < 10 ng/mL
Rattus norvegicus [17]
  Concentration: 304 ng/mL
Substance-P receptor
  IC50: 0.22 nM

## FC(F)(F)c1cc(CO[C@H]2CCCN(Cc3ccco3)[C@H]2c2ccccc2)cc(C(F)(F)F)c1
Substance-P receptor
  IC50: 36 nM

## FC(F)(F)c1cc(CO[C@H]2CCCN(Cc3n[nH]c(S)n3)[C@H]2c2ccccc2)cc(C(F)(F)F)c1
Oryctolagus cuniculus
  Binding affinity: 10 µM
Substance-P receptor
  IC50: 0.8 nM
